Active and inactive are the calls of the source. The rule behind the calls is not given here.
How the values were obtained:
[1] = Inhibition of CYP450 in rat liver microsomes assessed as reduction in aminopyrine N-demethylase activity preincubated for 3 mins followed by NADPH addition and measured after 15 mins by iodometric titration method; assay type: ADME; settings: rat, microsomes, 0.25 h
Summary of the method: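 CYP inhibition read by aminopyrine N-demethylase activity, with IC50 determined from concentration–response curves. Ketoconazole (CYP3A inhibitor) served as reference.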

[2] = Drug metabolism in CD-1 mouse liver microsomes assessed as benzimidazole oxidation at 50 uM measured after 1 hr by LC-HRMS analysis; assay type: ADME, Microsome
[3] = Drug metabolism in CD-1 mouse liver microsomes assessed as oxidative N-dealkylation at 50 uM measured after 1 hr by LC-HRMS analysis; assay type: ADME, Microsome
[4] = Metabolic stability in CD-1 mouse liver microsomes assessed as parent compound remaining at 50 uM measured after 1 hr in presence of NADPH generating system by UV-LC/MS analysis; assay type: ADME, Microsome; settings: read-out: Stability
Summary of the method: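 Mouse liver microsomes activated with NADPH. Residual parent compound was measured after 1 h incubation.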

[5] = biological target: T1, Indoleamine 2,3-dioxygenase 1 (Homo sapiens, UniProt P14902); test: Selectivity ratio of IC50 for IDO1 in IFNgamma-stimulated human DAN-G cells to IC50 for IDO1 in IFNgamma-stimulated human A375 cells
Target sequence in this assay (P14902 whole entry, looked up): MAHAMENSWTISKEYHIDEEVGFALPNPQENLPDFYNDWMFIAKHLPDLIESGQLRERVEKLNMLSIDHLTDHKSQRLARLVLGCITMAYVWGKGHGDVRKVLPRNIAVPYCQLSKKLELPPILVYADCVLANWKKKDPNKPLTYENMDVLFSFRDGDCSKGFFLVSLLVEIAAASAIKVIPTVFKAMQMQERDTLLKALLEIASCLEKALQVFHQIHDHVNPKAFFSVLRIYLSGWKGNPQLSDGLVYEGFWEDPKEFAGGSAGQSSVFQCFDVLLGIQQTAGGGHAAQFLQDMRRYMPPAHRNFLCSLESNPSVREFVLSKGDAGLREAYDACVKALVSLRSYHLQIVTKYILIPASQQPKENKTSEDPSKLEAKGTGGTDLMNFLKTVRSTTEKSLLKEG

[6] = biological target: T1, Indoleamine 2,3-dioxygenase 1; test: Inhibition of IDO1 in IFNgamma-stimulated human DAN-G cells assessed as reduction in L-Kyn level measured after 48 hrs by HPLC analysis; assay type: cell-based
Target sequence in this assay (P14902 whole entry): as the sequence (P14902 whole entry, looked up) above

[7] = biological target: T1, Indoleamine 2,3-dioxygenase 1; test: Inhibition of IDO1 in IFNgamma-stimulated human MCF7 cells assessed as reduction in L-Kyn level measured after 48 hrs by HPLC analysis; assay type: cell-based
Target sequence in this assay (P14902 whole entry): as the sequence (P14902 whole entry, looked up) above

[8] = biological target: Tryptophan 2,3-dioxygenase (Mus musculus, UniProt P48776); test: Inhibition of mouse TDO transfected in P815 cells assessed as reduction in L-Kyn level measured after 16 hrs by HPLC analysis; assay type: cell-based
Summary of the method: (§1)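 P815 mastocytoma cells stably expressing mouse IDO1 (P1.IDO1) or TDO (P1.TDO) were treated with serial dilutions for 16 h. L-Kyn secreted into the culture supernatant was quantified by HPLC, and an IC50 was determined in each line.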

[9] = biological target: Indoleamine 2,3-dioxygenase 1 (Mus musculus, UniProt P28776); test: Inhibition of mouse IDO1 transfected in P815 cells assessed as reduction in L-Kyn level measured after 16 hrs by HPLC analysis; assay type: cell-based; summary of the method: as §1
[10] = biological target: T1, Indoleamine 2,3-dioxygenase 1; test: Inhibition of IDO1 in IFNgamma-stimulated human A375 cells assessed as reduction in L-Kyn level measured after 48 hrs by HPLC analysis
Target sequence in this assay (P14902 whole entry): as the sequence (P14902 whole entry, looked up) above

[11] = Cytotoxicity against human A375 cells assessed as cell viability at 1 uM measured after 48 hrs by MTT assay relative to control; assay type: cell-based, A-375; settings: read-out: Activity
Summary of the method: (§2)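 A375 cells, unstimulated or stimulated with recombinant human IFN-γ, were left untreated or treated with 1 µM compound for 48 h. L-Kyn was measured by HPLC and cell viability was assessed.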

[12] = biological target: T1, Indoleamine 2,3-dioxygenase 1; test: Inhibition of IDO1 in IFNgamma-stimulated human A375 cells assessed as reduction in L-Kyn level at 1 uM measured after 48 hrs by HPLC analysis relative to control; summary of the method: as §2
Target sequence in this assay (P14902 whole entry, looked up): as above

Monocyte [13] = test: Cytotoxicity against PDAC patient derived monocytes assessed as reduction in cell viability at 30 uM measured after 24 hrs by Annexin-V APC/7-AAD staining based flow cytometric analysis; settings: human
Summary of the method: (§3)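 Monocytes from healthy donors (n=3) and from PDAC patients (n=3) were treated for 24 h, with DMSO as control. Viability was normalized to untreated cells. Healthy-donor cells received a range of concentrations; PDAC cells received 30 µM.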

Monocyte [14] = test: Cytotoxicity against human monocytes assessed as reduction in cell viability at 30 uM measured after 24 hrs by Annexin-V APC/7-AAD staining based flow cytometric analysis; summary of the method: as §3
[15] = biological target: T1, Indoleamine 2,3-dioxygenase 1; test: Inhibition of IDO1 in PDAC patient derived suppressive monocytes co-cultured with human PBMC assessed as reduction in anti-CD3/anti-CD28-stimulated CD3+T cell proliferation at 30 uM preincubated for 4 days followed by co-culturing of monocytes and measured after 24 hrs by flow cytometric analysis
Target sequence in this assay (P14902 whole entry, looked up): as above

Monocyte [16] = test: Effect on anti-CD3/anti-CD28-stimulated CD3+T cell proliferation in PDAC patient derived non-suppressive monocytes co-cultured with human PBMC at 30 uM preincubated for 4 days followed by co-culturing of monocytes and measured after 24 hrs by flow cytometric analysis; assay type: cell-based
Summary of the method: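 PDAC patient monocytes (suppressive or non-suppressive) were pre-treated with 30 µM compound or DMSO, then co-cultured for 4 days with Cell Trace-labelled activated CD3+ T cells. T-cell proliferation was read from proliferation peaks and normalized to activated T cells cultured without myeloid cells. Data are mean ± SEM; Mann-Whitney test.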

[17] = Half life in BALB/c mouse at 10 mg/kg, iv by LC-MS analysis; assay type: ADME, organism-based; settings: in vivo
Summary of the method: (§4)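 Mice received a single i.v. dose of 10 mg/kg. Serial blood samples were taken and PK parameters derived, including half-life, clearance, volume of distribution and Cmax.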

[18] = Volume of distribution in BALB/c mouse at 10 mg/kg, iv by LC-MS analysis; assay type: ADME, organism-based; settings: in vivo; summary of the method: as §4
[19] = Cmax in BALB/c mouse at 10 mg/kg, iv by LC-MS analysis; assay type: ADME, organism-based; set-up: dose 10 mg/kg, route intravenous; settings: in vivo; summary of the method: as §4
Mus musculus [20] = species on record: Mus musculus; test: Selectivity ratio of IC50 for inhibition of mouse TDO transfected in P815 cells to IC50 for inhibition of mouse IDO1 transfected in P815 cells; assay type: cell-based; summary of the method: as §1
Mus musculus [21] = test: In vivo inhibition of IDO1 in BALB/c mouse assessed as reduction in L-kyn level at 10 mg/kg, iv measured up to 8 hrs by LC-HRMS analysis
[22] = Metabolic stability in CD-1 mouse liver microsomes assessed as parent compound remaining at 50 uM measured after 1 hr in presence of NADPH by UV-LC/MS analysis

Chain of Indoleamine 2,3-dioxygenase 1 (Mus musculus, UniProt P28776) (P28776 whole entry): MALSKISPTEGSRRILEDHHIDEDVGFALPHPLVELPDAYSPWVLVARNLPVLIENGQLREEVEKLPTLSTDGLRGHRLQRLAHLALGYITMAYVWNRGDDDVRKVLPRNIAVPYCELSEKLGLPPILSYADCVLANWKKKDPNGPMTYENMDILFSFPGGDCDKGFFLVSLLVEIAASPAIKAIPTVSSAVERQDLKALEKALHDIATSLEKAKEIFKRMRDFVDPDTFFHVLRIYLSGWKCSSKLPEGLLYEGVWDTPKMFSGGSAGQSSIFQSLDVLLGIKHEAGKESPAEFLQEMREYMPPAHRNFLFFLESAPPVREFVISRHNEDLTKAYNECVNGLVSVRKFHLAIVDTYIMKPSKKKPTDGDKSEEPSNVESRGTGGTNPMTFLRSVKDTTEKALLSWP
Chain of Tryptophan 2,3-dioxygenase (P48776 whole entry): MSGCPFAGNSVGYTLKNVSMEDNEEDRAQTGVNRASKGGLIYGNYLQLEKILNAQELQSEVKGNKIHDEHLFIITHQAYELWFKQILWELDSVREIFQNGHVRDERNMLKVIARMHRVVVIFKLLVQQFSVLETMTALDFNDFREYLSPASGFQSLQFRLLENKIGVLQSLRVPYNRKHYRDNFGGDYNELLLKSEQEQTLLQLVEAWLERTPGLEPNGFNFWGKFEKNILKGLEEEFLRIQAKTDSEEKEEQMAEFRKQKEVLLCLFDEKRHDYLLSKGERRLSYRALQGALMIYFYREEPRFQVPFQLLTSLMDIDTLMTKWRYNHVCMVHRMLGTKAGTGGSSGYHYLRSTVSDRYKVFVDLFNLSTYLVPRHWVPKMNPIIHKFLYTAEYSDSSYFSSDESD

O=C(NCc1cccc(Cn2cnc3ccccc32)c1)c1cc2ccccc2[nH]1
inhibition (INH) [1]: Not Active | Drug metabolism [2]: Metabolite_Detected | Drug metabolism [3]: Metabolite_Detected | remaining at 1 h, 50 µM [4]: 65% | Ratio IC50 [5]: 1.9 | IC50 [6]: 0.14 µM | IC50 [7]: 0.083 µM | IC50 [8]: 13.2 µM | IC50 [9]: 0.0093 µM | IC50 [10]: 0.072 µM | viability at 48 h, 1 µM [11]: 99% | inhibition [12]: 94% | Activity (Monocyte [13]): Non-Toxic | Activity (Monocyte [14]): Non-Toxic | inhibition [15]: Active | Activity (Monocyte [16]): Non-Toxic | t1/2 [17]: 39 min | Vd [18]: 6.6 L/kg | Cmax [19]: 2680 ng/mL | Ratio IC50 (Mus musculus [20]): > 1000 | inhibition (Mus musculus [21]): Active | remaining at 1 h, 50 µM [22]: 65%

— ChEMBL document CHEMBL4354865 (J Med Chem, 2020)
